Results as given in ChEMBL document CHEMBL4196123, “Discovery of an Orally Bioavailable Dual PI3K/mTOR Inhibitor Based on Sulfonyl-Substituted Morpholinopyrimidines” (ACS Med Chem Lett, 2018).

Experiments:
[1] = molecular target: Cytochrome P450 1A2 (Homo sapiens, UniProt P05177); assay: Inhibition of CYP1A2 in human liver microsomes using phenacetin as substrate pretreated for 5 mins followed by NADPH addition and measured after 10 mins by LC-MS analysis; format: ADME
[2] = Tmax in CD1 mouse at 10 mg/kg, po administered via gavage by LC-MS/MS analysis; format: ADME, organism-based; conditions: in vivo
[3] = Inhibition of PI3K in human PC3 cells assessed as reduction in AKT phosphorylation at Ser473 measured after 2 hrs by fluorescence assay; format: cell-based; conditions: PC-3, 2 h
[4] = molecular target: PI3-kinase p110-alpha/p85-alpha (Homo sapiens, UniProt P42336); assay: Inhibition of recombinant human full length N-terminal His-tagged p110alpha/p85alpha expressed in baculovirus expression system using PIP2 as substrate measured after 1 hr by Alexa633 Tracer-based fluorescence polarization assay
Summary of the method: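 PI3Kα enzyme inhibition; IC50 is the mean of duplicate measurements.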

[5] = Clearance in CD1 mouse at 5 mg/kg, iv by LC-MS/MS analysis; format: ADME, organism-based; conditions: in vivo
[6] = test system: HT-29; assay: Antitumor activity against human HT-29 cells harboring PIK3CA P449T mutant xenografted in Balb/c nu/nu mouse assessed as tumor growth inhibition at 3.75 mg/kg, po administered daily via gavage for 27 days relative to control; format: functional; conditions: HT-29, po, 648 h, read-out: TGI
Summary of the method: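 Balb/c nu/nu mice carrying HT-29 xenografts were dosed by daily oral gavage for 27 days, starting when mean tumor size was about 240 mm³; vehicle group as control. Tumor volume estimated over time, and TGI calculated after 27 days. Mean ± SEM, n = 6. Dunnett's multiple comparison test.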

[7] = molecular target: Serine/threonine-protein kinase mTOR (Homo sapiens, UniProt P42345); assay: Inhibition of recombinant human GST-tagged mTOR catalytic domain (1360 to 2549 residues) expressed in baculovirus expression system using GFP-4EBP1 as substrate measured after 1 hr by Lathascreen method
[8] = Intrinsic clearance in mouse liver microsomes at […] pretreated up to 45 mins followed by NADPH addition and measured by LC-MS/MS analysis; format: ADME, microsome; conditions: read-out: CLH
[9] = molecular target: PI3-kinase p110-alpha/p85-alpha (Homo sapiens, UniProt P42336, E542K); assay: Inhibition of recombinant human His-tagged p85alpha/p110alpha E542K mutant expressed in insect cells
Sequence of PI3-kinase p110-alpha/p85-alpha (Homo sapiens, UniProt P42336, E542K) (P42336 whole entry E542K, looked up): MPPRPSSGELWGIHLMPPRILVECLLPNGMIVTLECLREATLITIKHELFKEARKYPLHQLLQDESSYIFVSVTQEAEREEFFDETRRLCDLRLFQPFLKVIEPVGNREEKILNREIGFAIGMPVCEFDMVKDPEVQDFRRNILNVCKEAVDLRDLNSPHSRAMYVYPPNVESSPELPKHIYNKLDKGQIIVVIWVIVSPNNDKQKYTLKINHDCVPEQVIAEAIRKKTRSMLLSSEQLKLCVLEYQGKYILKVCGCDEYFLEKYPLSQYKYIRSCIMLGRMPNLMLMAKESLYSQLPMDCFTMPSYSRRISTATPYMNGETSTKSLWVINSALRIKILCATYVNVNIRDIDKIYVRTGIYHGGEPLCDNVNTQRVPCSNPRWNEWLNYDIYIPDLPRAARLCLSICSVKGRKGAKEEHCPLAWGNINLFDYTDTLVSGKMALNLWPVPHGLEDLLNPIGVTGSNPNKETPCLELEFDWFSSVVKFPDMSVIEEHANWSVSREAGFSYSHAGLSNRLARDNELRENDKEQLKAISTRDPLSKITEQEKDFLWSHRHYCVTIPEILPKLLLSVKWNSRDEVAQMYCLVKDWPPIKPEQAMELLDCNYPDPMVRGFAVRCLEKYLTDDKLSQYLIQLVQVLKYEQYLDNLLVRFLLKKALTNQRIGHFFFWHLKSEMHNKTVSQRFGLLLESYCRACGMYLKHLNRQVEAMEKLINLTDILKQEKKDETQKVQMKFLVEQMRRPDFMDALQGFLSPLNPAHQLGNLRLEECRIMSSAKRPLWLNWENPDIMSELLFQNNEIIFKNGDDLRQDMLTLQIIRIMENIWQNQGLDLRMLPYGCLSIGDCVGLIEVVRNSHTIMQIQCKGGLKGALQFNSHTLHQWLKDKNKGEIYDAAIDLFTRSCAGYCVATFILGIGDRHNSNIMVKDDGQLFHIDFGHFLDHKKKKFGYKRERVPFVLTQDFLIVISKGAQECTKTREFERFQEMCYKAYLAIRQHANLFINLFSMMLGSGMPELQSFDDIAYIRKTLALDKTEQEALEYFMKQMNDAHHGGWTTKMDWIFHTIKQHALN

Sequence of PI3-kinase p110-alpha/p85-alpha (Homo sapiens, UniProt P42336) (P27986 whole entry): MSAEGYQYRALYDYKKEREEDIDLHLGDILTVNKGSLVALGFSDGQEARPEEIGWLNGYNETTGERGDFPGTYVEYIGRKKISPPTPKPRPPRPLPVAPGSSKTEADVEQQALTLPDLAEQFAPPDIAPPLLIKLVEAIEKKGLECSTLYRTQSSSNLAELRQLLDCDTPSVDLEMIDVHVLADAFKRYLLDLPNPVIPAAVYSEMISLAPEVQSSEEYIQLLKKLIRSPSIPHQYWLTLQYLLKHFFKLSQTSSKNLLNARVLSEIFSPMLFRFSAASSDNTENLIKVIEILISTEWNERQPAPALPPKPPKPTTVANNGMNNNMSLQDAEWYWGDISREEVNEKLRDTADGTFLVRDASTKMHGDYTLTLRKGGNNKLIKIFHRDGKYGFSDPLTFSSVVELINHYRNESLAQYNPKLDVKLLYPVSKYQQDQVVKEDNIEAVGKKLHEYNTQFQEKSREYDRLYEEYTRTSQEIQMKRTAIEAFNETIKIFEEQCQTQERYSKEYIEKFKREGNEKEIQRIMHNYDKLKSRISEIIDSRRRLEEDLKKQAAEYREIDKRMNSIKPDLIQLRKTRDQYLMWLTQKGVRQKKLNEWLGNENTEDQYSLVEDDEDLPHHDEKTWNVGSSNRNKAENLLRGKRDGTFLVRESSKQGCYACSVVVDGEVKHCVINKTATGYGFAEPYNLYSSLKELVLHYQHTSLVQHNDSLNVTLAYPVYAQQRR
Sequence of PI3-kinase p110-alpha/p85-alpha (Homo sapiens, UniProt P42336) (P42336 whole entry): as the sequence (P42336 whole entry E542K, looked up) above, with K542E counted along it
Sequence of Cytochrome P450 1A2 (P05177 whole entry): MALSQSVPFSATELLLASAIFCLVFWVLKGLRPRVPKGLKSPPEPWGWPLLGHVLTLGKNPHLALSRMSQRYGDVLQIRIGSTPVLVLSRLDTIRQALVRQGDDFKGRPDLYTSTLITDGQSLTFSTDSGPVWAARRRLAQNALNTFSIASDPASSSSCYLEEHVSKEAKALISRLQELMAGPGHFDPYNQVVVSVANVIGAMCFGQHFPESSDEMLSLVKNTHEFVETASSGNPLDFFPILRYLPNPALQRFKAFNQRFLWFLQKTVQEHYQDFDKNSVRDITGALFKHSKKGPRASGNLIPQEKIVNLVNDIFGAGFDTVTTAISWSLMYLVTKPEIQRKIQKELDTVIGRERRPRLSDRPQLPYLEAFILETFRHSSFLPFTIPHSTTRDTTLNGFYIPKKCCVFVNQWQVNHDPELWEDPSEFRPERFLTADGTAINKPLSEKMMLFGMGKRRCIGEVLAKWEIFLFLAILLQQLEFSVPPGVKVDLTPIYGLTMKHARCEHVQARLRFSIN

## C[C@H]1COCCN1c1nc(-c2cnc(N)cc2F)cc(C2(S(C)(=O)=O)CC2)n1
[1]
  IC50: > 10 µM
[2]
  Tmax: 15 min
[3]
  IC50: 196 nM
[4]
  IC50: 10 to 20 nM
[5]
  clearance: 15.2 mL/min/kg
[6]
  inhibition in vivo at 3.75 mg/kg: 54.4%
[7]
  IC50: 186 nM
[8]
  CLint scaled: 40 to 140 mL/min/kg
[9]
  IC50: 11 nM
